Published values collected from several papers.
Protocols differ between the studies behind these lines.
CA1: Carbonic anhydrase 1 (CA1, Homo sapiens, UniProt P00915)
ADRA2A: Alpha-2A adrenergic receptor (ADRA2A, Homo sapiens, UniProt P08913)
CA2: Carbonic anhydrase 2 (CA2, Homo sapiens, UniProt P00918)

SMILES	target	observed	mode	method	Ki [nM]
O=C(Oc1ccc(-c2ccccc2)cc1)c1ccc(=O)oc1	CA1	enzyme activity	inhibitor	stopped-flow	> 100000
Cc1cccc(CC(=O)Nc2nnc(S(N)(=O)=O)s2)c1	CA1	enzyme activity	inhibitor	stopped-flow	42.4
Cc1cc(Oc2ncccc2CN2CCN(c3ccc(Cl)cc3)CC2)ccc1-c1c(C)c(=O)[nH]c(=O)n1C	ADRA2A	ligand displacement	–	radioligand	576
C#CCOC(=O)c1ccc(=O)oc1	CA1	enzyme activity	inhibitor	stopped-flow	> 100000
OC1CCN(c2ccc(/C=N/NC(=S)Nc3cccc(Cl)c3Cl)cc2)CC1	CA2	enzyme activity	inhibitor	–	271
Cc1cc(Oc2ncccc2CN2CCN(c3ccc(Br)cc3)CC2)ccc1-c1c(C)c(=O)[nH]c(=O)n1C	ADRA2A	ligand displacement	–	radioligand	841
CCOCCn1c(C2CCN(CCc3ccc(C(C)(C)C(=O)O)cc3)CC2)nc2ccccc21	CA1	enzyme activity	inhibitor	–	9530
NS(=O)(=O)c1nnc(NC(=O)C2CCC3(CCCCC3)C2)s1 (stereo not drawn)	CA2	enzyme activity	inhibitor	stopped-flow	40.1
CC1=C(/C=C/C(C)=C/C=C/C(C)=C\C(=O)O)C(C)(C)CCC1	CA2	enzyme activity	inhibitor	absorbance	6900
NS(=O)(=O)c1cnc(NC(=O)CC2CCCCC2)s1	CA1	enzyme activity	inhibitor	stopped-flow	1580
Cc1cc(Oc2ncccc2CN2CCN(c3cccc(C)c3C)CC2)ccc1-c1c(C)c(=O)[nH]c(=O)n1C	ADRA2A	ligand displacement	–	radioligand	41.9
NS(=O)(=O)c1nnc(NC(=O)C2CCC3(CCCC3)CC2)s1	CA2	enzyme activity	inhibitor	stopped-flow	59.4
O=c1[nH]c(=O)n([C@H]2C[C@H](O)[C@@H](CO)O2)cc1/C=C/Br	CA1	enzyme activity	inhibitor	–	8390
Cc1cc(Oc2ncccc2CN2CCN(c3ccc([N+](=O)[O-])cc3C(F)(F)F)CC2)ccc1-c1c(C)c(=O)[nH]c(=O)n1C	ADRA2A	ligand displacement	–	radioligand	2110
O=C(NCc1cn(-c2ccc([N+](=O)[O-])cc2)nn1)c1ccc(=O)oc1	CA1	enzyme activity	inhibitor	stopped-flow	> 100000
Cc1cc(Oc2ncccc2CN2CCN(c3ccccc3C)CC2)ccc1-c1c(C)c(=O)[nH]c(=O)n1C	ADRA2A	ligand displacement	–	radioligand	59.4
Cc1ccc(C(=O)Nc2nnc(S(N)(=O)=O)s2)cc1	CA2	enzyme activity	inhibitor	stopped-flow	21.1
CCOC(=O)N1CCC(=C2c3ccc(Cl)cc3CCc3cccnc32)CC1	CA1	enzyme activity	inhibitor	–	8090
Cc1cc(Oc2ncccc2CN2CCN(c3c(C)cccc3C)CC2)ccc1-c1c(C)c(=O)[nH]c(=O)n1C	ADRA2A	ligand displacement	–	radioligand	731
CC(C)(C(=O)O)c1ccc(C(O)CCCN2CCC(C(O)(c3ccccc3)c3ccccc3)CC2)cc1 (stereo not drawn)	CA1	enzyme activity	inhibitor	–	13100
COc1ccc(-n2cc(COC(=O)c3ccc(=O)oc3)nn2)cc1	CA1	enzyme activity	inhibitor	stopped-flow	> 100000
Cc1cc(Oc2ncccc2CN2CCN(Cc3ccccc3Cl)CC2)ccc1-c1c(C)c(=O)[nH]c(=O)n1C	ADRA2A	ligand displacement	–	radioligand	81.2
CCN1/C(=C/C(C)=O)Sc2ccc(F)cc21	ADRA2A	ligand displacement	–	radioligand	50300
Nc1ccc(S(=O)(=O)c2ccc(N)cc2)cc1	CA1	enzyme activity	inhibitor	–	11600
COc1ccc(-n2cc(CNC(=O)c3ccc(=O)oc3)nn2)cc1	CA1	enzyme activity	inhibitor	stopped-flow	> 100000
Cc1cc(Oc2ncccc2CN2CCN(c3ccc(F)c(F)c3)CC2)ccc1-c1c(C)c(=O)[nH]c(=O)n1C	ADRA2A	ligand displacement	–	radioligand	418
COc1cc(C)c(/C=C/C(C)=C/C=C/C(C)=C/C(=O)O)c(C)c1C	CA2	enzyme activity	inhibitor	absorbance	7940
